Key:
[1] = Plasma concentration in Swiss albino mouse at 30 mg/kg, po after 1 hr; type: ADME, organism-based; design: dose 30 mg/kg, route oral
Summary of the method: (§1)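 Male Swiss Albino mice received a single 30 mg/kg oral gavage dose. Compound levels were measured in plasma and brain over time, and PK parameters were derived from the concentration–time data.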

Brain [2] = assay: Half-life in brain of Swiss albino mouse at 30 mg/kg, po; type: ADME, organism-based; design: dose 30 mg/kg, route oral; conditions: in vivo; summary of the method: as §1
[3] = Plasma concentration in Swiss albino mouse at 30 mg/kg, po after 4 hrs; type: ADME, organism-based; design: dose 30 mg/kg, route oral; summary of the method: as §1
Plasma [4] = assay: Cmax in plasma of Swiss albino mouse at 30 mg/kg, po; type: ADME, organism-based; design: dose 30 mg/kg, route oral; conditions: in vivo; summary of the method: as §1
Brain [5] = assay: Drug level in Swiss albino mouse brain at 30 mg/kg, po after 0.5 hr; type: ADME, organism-based; design: dose 30 mg/kg, route oral; conditions: in vivo; summary of the method: as §1
[6] = Plasma concentration in Swiss albino mouse at 30 mg/kg, po after 0.5 hrs; type: ADME, organism-based; design: dose 30 mg/kg, route oral; summary of the method: as §1
Brain [7] = assay: Drug level in Swiss albino mouse brain at 30 mg/kg, po after 0.083 hr; type: ADME, organism-based; design: dose 30 mg/kg, route oral; conditions: in vivo
[8] = Plasma concentration in Swiss albino mouse at 30 mg/kg, po after 8 hrs; type: ADME, organism-based; design: dose 30 mg/kg, route oral; summary of the method: as §1
[9] = Plasma concentration in Swiss albino mouse at 30 mg/kg, po after 0.25 hrs; type: ADME, organism-based; design: dose 30 mg/kg, route oral; summary of the method: as §1
[10] = target: Survival motor neuron protein (Homo sapiens) (UniProt Q16637); assay: Activation of SMN expressed in HEK293 cells assessed as rate of induction by SMN2-promotor driven luciferase reporter gene assay relative to basal level; type: cell-based; design: concentration or dose not given beside the values
Survival motor neuron protein (Homo sapiens), sequence (Q16637 whole entry): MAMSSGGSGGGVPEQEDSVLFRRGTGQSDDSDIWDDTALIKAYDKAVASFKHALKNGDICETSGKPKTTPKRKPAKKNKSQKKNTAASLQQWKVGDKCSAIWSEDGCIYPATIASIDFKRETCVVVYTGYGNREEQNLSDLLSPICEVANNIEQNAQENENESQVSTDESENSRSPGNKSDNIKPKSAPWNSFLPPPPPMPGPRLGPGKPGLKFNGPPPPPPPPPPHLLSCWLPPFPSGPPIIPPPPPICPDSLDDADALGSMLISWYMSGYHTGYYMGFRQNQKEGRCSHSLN
Summary of the method: (§2)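 HEK-293 cells stably carrying the SMN2 reporter construct, kept in DMEM with 10% FCS, glutamax, pyruvate, pen/strep and 200 µg/mL hygromycin, and assayed without hygromycin. 2,000 cells/well were plated and adhered overnight at 37 °C, 5% CO2. Compounds were added as a 7-point titration, 50 µM to 25 nM final, in 0.46% DMSO, for 30–36 h. OneGlo luminescence was normalized to 4.5 mM sodium butyrate (100%) and DMSO (0%).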

Brain [11] = assay: Drug level in Swiss albino mouse brain at 30 mg/kg, po after 2 hrs; type: ADME, organism-based; design: dose 30 mg/kg, route oral; conditions: in vivo; summary of the method: as §1
Caco-2 [12] = assay: Apparent permeability from apical side to basolateral side of human Caco2 cells at 10 uM; type: ADME, cell-based; conditions: caco-2, 10 µM
[13] = Plasma concentration in Swiss albino mouse at 30 mg/kg, po after 0.083 hrs; type: ADME, organism-based; design: dose 30 mg/kg, route oral
Plasma [14] = assay: AUClast in plasma of Swiss albino mouse at 30 mg/kg, po; type: ADME, organism-based; design: time 0 - last, dose 30 mg/kg, route oral; conditions: in vivo; summary of the method: as §1
Brain [15] = assay: Drug level in Swiss albino mouse brain at 30 mg/kg, po after 12 hrs; type: ADME, organism-based; design: dose 30 mg/kg, route oral; conditions: in vivo; summary of the method: as §1
Brain [16] = assay: Drug level in Swiss albino mouse brain at 30 mg/kg, po after 4 hrs; type: ADME, organism-based; design: dose 30 mg/kg, route oral; conditions: in vivo; summary of the method: as §1
[17] = Plasma concentration in Swiss albino mouse at 30 mg/kg, po after 2 hrs; type: ADME, organism-based; design: dose 30 mg/kg, route oral; summary of the method: as §1
Brain [18] = assay: Drug level in Swiss albino mouse brain at 30 mg/kg, po after 1 hr; type: ADME, organism-based; design: dose 30 mg/kg, route oral; conditions: in vivo; summary of the method: as §1
[19] = Plasma concentration in Swiss albino mouse at 30 mg/kg, po after 12 hrs; type: ADME, organism-based; design: dose 30 mg/kg, route oral; summary of the method: as §1
Brain [20] = assay: AUClast in brain of Swiss albino mouse at 30 mg/kg, po; type: ADME, organism-based; design: time 0 - last, dose 30 mg/kg, route oral; conditions: in vivo; summary of the method: as §1
Plasma [21] = assay: Half-life in plasma of Swiss albino mouse at 30 mg/kg, po; type: ADME, organism-based; design: dose 30 mg/kg, route oral; conditions: in vivo; summary of the method: as §1
[22] = target: T1, Luciferin 4-monooxygenase (Luciola lateralis, UniProt Q01158); assay: Inhibition of fire fly luciferase; design: species or system Aquatica lateralis; conditions: read-out: IC50
T1 sequence (Q01158 whole entry): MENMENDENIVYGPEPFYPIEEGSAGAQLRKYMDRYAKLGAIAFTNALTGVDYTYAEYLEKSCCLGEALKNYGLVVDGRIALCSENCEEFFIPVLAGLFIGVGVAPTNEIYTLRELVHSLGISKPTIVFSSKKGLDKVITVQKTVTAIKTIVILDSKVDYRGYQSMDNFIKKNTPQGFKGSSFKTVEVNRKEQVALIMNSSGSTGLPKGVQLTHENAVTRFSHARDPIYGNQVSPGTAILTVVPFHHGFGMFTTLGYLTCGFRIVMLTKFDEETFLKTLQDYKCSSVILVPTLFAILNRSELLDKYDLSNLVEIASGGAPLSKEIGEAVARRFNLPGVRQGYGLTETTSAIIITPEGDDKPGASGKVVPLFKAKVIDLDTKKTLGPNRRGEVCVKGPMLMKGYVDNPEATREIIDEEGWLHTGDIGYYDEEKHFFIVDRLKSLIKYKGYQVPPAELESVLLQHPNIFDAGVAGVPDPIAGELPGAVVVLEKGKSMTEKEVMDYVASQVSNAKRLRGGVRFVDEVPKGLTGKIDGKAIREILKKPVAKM

Brain [23] = assay: Drug level in Swiss albino mouse brain at 30 mg/kg, po after 24 hrs; type: ADME, organism-based; design: dose 30 mg/kg, route oral; conditions: in vivo; summary of the method: as §1
[24] = target: Survival motor neuron protein (Homo sapiens) (UniProt Q16637); assay: Activation of SMN expressed in HEK293 cells assessed as concentration required to reach 50% of maximum luciferase signal by SMN2-promotor driven luciferase reporter gene assay; type: cell-based; summary of the method: as §2
[25] = Ratio of AUC in brain to AUC in plasma in Swiss albino mouse at 30 mg/kg, po; type: ADME, organism-based; design: dose 30 mg/kg, route oral; conditions: brain and plasma
Summary of the method: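 Single oral gavage dose of 30 mg/kg given to male Swiss Albino mice; compound concentrations measured in both plasma and brain, from which brain and plasma exposure parameters were derived; animals observed for behavioural disturbance throughout the study.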

Brain [26] = assay: AUC (infinity) in brain of Swiss albino mouse at 30 mg/kg, po; type: ADME, organism-based; design: time infinity, dose 30 mg/kg, route oral; conditions: in vivo; summary of the method: as §1
Liver = assay: Half-life in mouse liver microsome at 1 uM; type: ADME; conditions: microsomes
Brain [27] = assay: Cmax in brain of Swiss albino mouse at 30 mg/kg, po; type: ADME, organism-based; design: dose 30 mg/kg, route oral; conditions: in vivo; summary of the method: as §1
[28] = Plasma concentration in Swiss albino mouse at 30 mg/kg, po after 24 hrs; type: ADME, organism-based; design: dose 30 mg/kg, route oral; summary of the method: as §1
Caco-2 [29] = assay: Apparent permeability from basolateral side to apical side of human Caco2 cells at 10 uM; type: ADME, cell-based; conditions: caco-2, 10 µM
Plasma [30] = assay: AUC (infinity) in plasma of Swiss albino mouse at 30 mg/kg, po; type: ADME, organism-based; design: dose 30 mg/kg, route oral, time infinity; conditions: in vivo; summary of the method: as §1
Brain [31] = assay: Drug level in Swiss albino mouse brain at 30 mg/kg, po after 8 hrs; type: ADME, organism-based; design: dose 30 mg/kg, route oral; conditions: in vivo; summary of the method: as §1
Brain [32] = assay: Drug level in Swiss albino mouse brain at 30 mg/kg, po after 0.25 hr; type: ADME, organism-based; design: dose 30 mg/kg, route oral; conditions: in vivo; summary of the method: as §1

`CC(C)Oc1cccc(-c2cnc(N3CCC(C(N)=O)CC3)s2)c1` gave a concentration at 1 h [1] of 1270 nM, a t1/2 (Brain [2]) of 5.44 h and a concentration at 4 h [3] of 2.8 nM. It also gave a Cmax (Plasma [4]) of 3.72 µM, a Drug uptake (Brain [5]) of 0.4 µmol/kg and a concentration at 0.5 h [6] of 1200 nM. The Drug uptake (Brain [7]) was 1.28 µmol/kg, the concentration at 8 h [8] was 25 nM and the concentration at 0.25 h [9] was 1200 nM. The Activity [10] was 709%, the Drug uptake (Brain [11]) was 0.23 µmol/kg and the Papp (Caco-2 [12]) was 6.1 ×10⁻⁶ cm/s. It also gave a concentration at 0.083 h [13] of 3.72 µM, an AUClast (Plasma [14]) of 1857 ng·h/mL and a Drug uptake (Brain [15]) of 0 µmol/kg. For the same compound, the Drug uptake (Brain [16]) was 0.083 µmol/kg, the concentration at 2 h [17] was 600 nM and the Drug uptake (Brain [18]) was 0.6 µmol/kg. The concentration at 12 h [19] was 19 nM, the AUClast (Brain [20]) was 546 ng·h/mL and the t1/2 (Plasma [21]) was 5.78 h. For the same compound, the IC50 [22] was 800 nM, the Drug uptake (Brain [23]) was 0.023 µmol/kg and the Activity [24] was 0.077 µM. The Kp [25] was 0.29, the AUC (Brain [26]) was 607 ng·h/mL and the t1/2 (Liver) was 30 min. It also gave a Cmax (Brain [27]) of 1.28 µmol/kg, a concentration at 24 h [28] of 60 nM and a Papp (Caco-2 [29]) of 0.3 ×10⁻⁶ cm/s. It also gave an AUC (Plasma [30]) of 1429 ng·h/mL, a Drug uptake (Brain [31]) of 0 µmol/kg and a Drug uptake (Brain [32]) of 0.31 µmol/kg.
